Converted amounts (≈) assume the structure as drawn.
What was measured:
[1] = test system: Mycobacterium tuberculosis; experiment: Antimycobacterial activity against Mycobacterium tuberculosis H37Rv after 3 to 4 weeks by microplate alamar blue assay; type: functional
[2] = Selectivity index, ratio of IC50 for human HFF cells to MIC for Mycobacterium tuberculosis H37Rv; type: functional
Outline: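 SI computed as IC50 on HFF cells (24 h MTT) divided by MIC against M. tuberculosis H37Rv (3–4 week microdilution, […]).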

HFF = experiment: Cytotoxicity against human HFF cells after 24 hrs by MTT assay; type: cell-based
Outline: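 Human foreskin fibroblasts in DMEM with 10% FCS exposed to test material for 24 h at 37 °C in CO2 incubator. MTT then added, 3 h further at 37 °C. Formazan read at 565 nm; percent cytotoxicity relative to untreated cells, reported as IC50.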

SMILES | MIC [1] | Selectivity Index [2] | IC50 (HFF)
CN1C(NC[C@H]2CN(c3ccc(N4CCOCC4)c(F)c3)C(=O)O2)=NS(=O)(=O)c2ccccc21 | > 6.25 µg/mL |  | 
CCN1C(NC[C@H]2CN(c3ccc(N4CCOCC4)c(F)c3)C(=O)O2)=NS(=O)(=O)c2ccccc21 | > 6.25 µg/mL |  | 
O=C1O[C@@H](CNC2=NS(=O)(=O)c3ccccc3N2c2ccccc2)CN1c1ccc(N2CCOCC2)c(F)c1 | > 6.25 µg/mL |  | 
CN1C(NC[C@H]2CN(c3ccc(N4CCSCC4)c(F)c3)C(=O)O2)=NS(=O)(=O)c2ccccc21 | > 6.25 µg/mL |  | 
CCN1C(NC[C@H]2CN(c3ccc(N4CCSCC4)c(F)c3)C(=O)O2)=NS(=O)(=O)c2ccccc21 | > 6.25 µg/mL |  | 
O=C1O[C@@H](CNC2=NS(=O)(=O)c3ccccc3N2c2ccccc2)CN1c1ccc(N2CCSCC2)c(F)c1 | > 6.25 µg/mL |  | 
O=C1O[C@@H](CNS(=O)(=O)c2ccccc2)CN1c1ccc(N2CCOCC2)c(F)c1 | > 6.25 µg/mL |  | 
O=C1O[C@@H](CNS(=O)(=O)c2ccc(Cl)cc2)CN1c1ccc(N2CCOCC2)c(F)c1 | > 6.25 µg/mL |  | 
O=C1O[C@@H](CNS(=O)(=O)c2ccc(F)cc2)CN1c1ccc(N2CCOCC2)c(F)c1 | 1 µg/mL (≈ 2.21 µM) | >100 | > 100 µM
Cc1ccc(S(=O)(=O)NC[C@H]2CN(c3ccc(N4CCOCC4)c(F)c3)C(=O)O2)cc1 | > 6.25 µg/mL |  | 
CC(=O)NC[C@H]1CN(c2ccc(N3CCN(C4=NS(=O)(=O)c5ccccc5N4C)CC3)c(F)c2)C(=O)O1 | 1 µg/mL (≈ 1.88 µM) | >100 | > 100 µM
CCN1C(N2CCN(c3ccc(N4C[C@H](CNC(C)=O)OC4=O)cc3F)CC2)=NS(=O)(=O)c2ccccc21 | 1 µg/mL (≈ 1.84 µM) | >50 | > 50 µM
CC(=O)NC[C@H]1CN(c2ccc(N3CCN(C4=NS(=O)(=O)c5ccccc5N4c4ccccc4)CC3)c(F)c2)C(=O)O1 | 6.25 µg/mL (≈ 10.5 µM) | >8 | > 50 µM
CN1C(NC[C@H]2CN(c3ccc(N4CCN(C(=O)/C=C/c5ccc(-c6ccc(Cl)cc6)o5)CC4)c(F)c3)C(=O)O2)=NS(=O)(=O)c2ccccc21 | > 6.25 µg/mL |  | 
CCN1C(NC[C@H]2CN(c3ccc(N4CCN(C(=O)/C=C/c5ccc(-c6ccc(Cl)cc6)o5)CC4)c(F)c3)C(=O)O2)=NS(=O)(=O)c2ccccc21 | > 6.25 µg/mL |  | 
O=C(/C=C/c1ccc(-c2ccc(Cl)cc2)o1)N1CCN(c2ccc(N3C[C@H](CNC4=NS(=O)(=O)c5ccccc5N4c4ccccc4)OC3=O)cc2F)CC1 | > 6.25 µg/mL |  | 
CC(=O)NC[C@H]1CN(c2ccc(N3CCOCC3)c(F)c2)C(=O)O1 [LINEZOLID] | 2 µg/mL (≈ 5.93 µM) |  | 
CO[C@H]1/C=C/O[C@@]2(C)Oc3c(C)c(O)c4c(O)c(c(/C=N/N5CCN(C)CC5)c(O)c4c3C2=O)NC(=O)/C(C)=C\C=C\[C@H](C)[C@H](O)[C@@H](C)[C@@H](O)[C@@H](C)[C@H](OC(C)=O)[C@@H]1C [RIFAMPIN] | 0.12 µg/mL (≈ 0.146 µM) |  | 

Source: ChEMBL document CHEMBL1687874, “Anti-tubercular agents. Part 6: synthesis and antimycobacterial activity of novel arylsulfonamido conjugated oxazolidinones” (Eur J Med Chem, 2011)
